SR-BI DiI inh: mouse SR-BI HDL lipid transfer inhibition; Q61009; ldlA[mSR-BI] CHO cells, DiI-HDL uptake fluorescence, 3 h; inhibition, % at 12.5 µM; 320,000 compounds, 0.96% hits; AID 488896;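 active means mean replicate inhibition of at least 70% and a set share of replicates each scoring 70 or more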
PKA-R2B activ: activates the human PKA-R2B holoenzyme complex; P22694+P31323; PKA-R2B holoenzyme dissociation, Cy5-IP20 fluorescence polarization; R2B truncated from residue 108, S112A mutant; 0% DMSO only, 100% 113 µM cGMP; activation, % at 11.4 µM; 340,000 compounds, 0.079% hits; AID 504700;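 active means activation above a cutoff set at the mean over all compounds plus 3 SD, cut at about 18% in these data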;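 further: higher means more holoenzyme dissociation and a rise in polarization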
PKA-R1A act: PKA-R1A complex activation; P00514+P68181; PKA-R1A dissociation, Cy5-IP20 fluorescence polarization; scaled: DMSO 0%, 113 µM cGMP 100%; activation, % at 11.4 µM; 340,000 compounds, 0.083% hits;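 active means percent activation above the mean of all tested compounds plus 3 SD, cut at about 19% in these data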;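 further: higher means more PKAc released from R1A so a rise in polarization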
SR-BI DiI-HDL act: activators of SR-BI mediated HDL lipid uptake; 320,000 compounds, 0.096% hits; CHO ldlA[mSR-BI] cells, DiI-HDL uptake fluorescence, 3 h; 100 = double the neutral-control signal; activation, % at 12.5 µM;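 active means mean replicate activation of at least 60% and every replicate at or above 60%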
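system = CHO ldlA[mSR-BI] cells, LDL receptor-null, SR-BI overexpressing | medium = Ham's F12 with 0.5% BSA, HEPES 25 mM, pH 7.4 | probe or stimulus = DiI-HDL 10 µg/mL | compound dosing = single-point compound dose | incubation = compound exposure 3 h, 37 °C | technique = DiI fluorescence, bottom read | read-out = cell-associated DiI fluorescence as measure of HDL uptake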
dFosB act: activators of mouse delta FosB homodimer; 340,000 compounds, 0.99% hits; P13346; activation, % at 25 µM; purified delta FosB, TAMRA-CDK5 oligo fluorescence polarization; percent of positive-control signal above neutral wells;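 active means mean activation above about 17%, with every replicate also reaching it, limit read from the data, passing the limit was not always enough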
Target sequence (P13346 whole entry, looked up): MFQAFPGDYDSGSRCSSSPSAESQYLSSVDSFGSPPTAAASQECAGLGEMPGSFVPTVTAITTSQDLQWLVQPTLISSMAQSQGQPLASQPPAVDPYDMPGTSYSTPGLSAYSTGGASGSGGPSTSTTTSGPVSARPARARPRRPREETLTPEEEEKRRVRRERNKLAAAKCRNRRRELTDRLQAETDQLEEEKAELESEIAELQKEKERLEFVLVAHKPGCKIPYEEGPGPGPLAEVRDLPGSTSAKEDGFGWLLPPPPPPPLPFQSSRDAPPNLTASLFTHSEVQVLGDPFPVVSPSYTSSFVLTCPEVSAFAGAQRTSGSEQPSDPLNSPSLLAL
CDK5 inh: inhibitors of human CDK5/p35 kinase; Recombinant CDK5/p35, ADP-Glo luminescence, 60 min; inhibition, % at 10 µM; 330,000 compounds, 0.01% hits; AID 488839;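 active means highest replicate inhibition of at least 50% and at least 75% of replicates reaching 50%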
Numbers stand for hits; n = inactive; x = no result given; ! = a repeat was not active. An excerpt weighted towards active compounds, which were near 2.1% of everything screened.

SMILES | SR-BI DiI inh | PKA-R2B activ | PKA-R1A act | SR-BI DiI-HDL act | dFosB act | CDK5 inh
O=C(N/N=C/c1ccco1)c1cc2ccccc2o1 | n | n | n | n | n | n
COc1ccc(N2CCN(C(=O)Cc3csc(NC(=O)Nc4ccccc4OC)n3)CC2)cc1 | 80 | n | n | n | n | n
O=C(CC1C(=O)NCCN1Cc1ccccc1)NC1CCCCC1 (stereo not drawn) | x | n | n | x | x | x
CC(Sc1ccc(Cl)cc1)C(=O)NNC(=O)c1ccccc1O (stereo not drawn) | 97 | n | n | n | n | n
O=C(OCc1cc(=O)n2ccsc2n1)C1(c2ccccc2)CC1 | x | n | n | x | x | x
O=C(CN1CCCC1c1cccs1)N1CCN(S(=O)(=O)c2cccc(F)c2)CC1 (stereo not drawn) | n | n | n | x | n | n
O=[N+]([O-])c1cccc(-c2ccc(C(=S)N3CCN(c4ccc(F)cc4)CC3)o2)c1 | n | n | n | n | n | n
CSc1cccc(NC(=O)C2CCCN(S(C)(=O)=O)C2)c1 (stereo not drawn) | x | n | n | x | x | x
COc1cc(OC)c2cc(C(=O)N/N=C/c3cccc(OC)c3O)[nH]c2c1 | 121 | n | n | n | n | n
Cc1ccc(Nc2nc(N/N=C\c3ccc4c(c3)OCO4)nc(N3CCOCC3)n2)cc1 | 86 | n | n | n | 60 | n
CN(CC(=O)Nc1ccc(Cl)cc1)C(=O)CNC(=O)Cc1cccc2ccccc12 | n | n | n | n | n | n
C=CCOC(=O)C1=C(C)NC(=S)NC1c1cccs1 (stereo not drawn) | 78 | n | n | n | n | n
O=C(Nc1ccccc1N1CCOCC1)c1ccc(N2CCOCC2)c([N+](=O)[O-])c1 | x | n | n | x | n | n
CCOc1ccc(-n2cnc3sc(C)c(C)c3c2=O)cc1 | 71.2 | n | n | n | n | n
COc1ccc(-n2nc(C(=O)NCC(=O)NCc3ccc(F)cc3)c3ccccc3c2=O)cc1OC | n | n | n | n | 125.8 | n
CCOC(=O)Cc1cnc(NC(=O)CSc2nc(C(C)C)cc(=O)[nH]2)s1 | n | n | n | n | n | n
CCN(CC)CCCNC(=O)CSc1nc(-c2ccc(F)cc2)cc(C(F)(F)F)n1 | 86 | n | n | n | n | n
COc1ccccc1NC(=O)Nc1nc(CC(=O)N2CCN(c3ccc(F)cc3)CC2)cs1 | 76 | n | n | n | n | n
COc1ccccc1NC(=O)Nc1nc(CC(=O)Nc2cc(F)ccc2F)cs1 | 97 | n | n | n | n | n
CCn1nc(C)c(CNC(=O)C2CCC(=O)N(CCc3ccc(OC)cc3)C2)c1C (stereo not drawn) | n | n | n | n | n | n
COCCCN1C(=O)N(c2ccc(F)cc2)C(=O)C1CC(=O)Nc1ccc(OC)cc1 (stereo not drawn) | 76 | n | n | n | n | n
Cc1cc(C)cc(N(CCC#N)C(=O)CSc2nc3ccccc3c(=O)[nH]2)c1 | n | n | n | n | n | n
CC1CCCCC12NC(=O)N(CC(=O)N1CCN(Cc3ccc(C#N)cc3)CC1)C2=O (stereo not drawn) | n | n | n | n | n | n
COc1ccc(CCNC(=O)c2ccc(OCc3c(C)noc3C)c(OC)c2)cc1 | n | n | n | n | n | n
CCN(CC)c1nc(SCCOC(=O)Nc2ccccc2)nc(N(CC)CC)n1 | 87 | n | n | n | n | n
SMILES | SR-BI DiI inh | PKA-R2B activ | PKA-R1A act | SR-BI DiI-HDL act | dFosB act | CDK5 inh
O=C(N/N=C/c1ccccc1OC(F)F)c1cc(-c2ccncc2)nc2ccccc12 | 90 | n | n | n | n | n
C/C=C(\C)C(=O)OC1CC(C)(C)C[C@H]2C3=CC[C@@H]4[C@@]5(C)CCC(O[C@@H]6O[C@@H](C(=O)O)[C@@H](O)C(O[C@@H]7OC[C@H](O)[C@@H](O)[C@@H]7O[C@@H]7OC(CO)C(O)[C@@H](O)[C@@H]7O)C6O[C@@H]6OC(CO)C(O)C(O)C6O)[C@@](C)(CO)[C@@H]5CC[C@]4(C)[C@]3(C)CC(O)[C@@]12CO (stereo partly drawn) | n | n | n | n | n | n
O=C1CN(C(=O)CN2CCN(S(=O)(=O)c3ccccc3)CC2)c2ccccc2N1 | x | n | n | x | x | x
O=C(/C=C/NNC(=O)c1ccccc1)c1ccc(Br)cc1 | 118 | n | n | n | n | n
CCCC(=O)N1c2ccccc2C(=C2SC(C(=O)OC)=C(C(=O)OC)S2)C(=S)C1(C)C | 82 | n | n | n | n | n
CCN(CC)C(=O)COc1ccc(-c2nnc(Nc3ccc(OC)c(C(=O)NC)c3)c3ccccc23)cc1 | 87 | n | n | n | n | n
Cc1ccnc(NC(=O)c2cccc(NC(=O)c3ccc(Cl)cc3)c2)c1 | 89 | n | n | n | n | n
COC(=O)c1ccc(C2N=C(c3cccs3)CC(c3ccccc3O)N2)cc1 (stereo not drawn) | 75 | n | n | n | n | n
CCOc1ccccc1N1CCN(C2=C(NS(=O)(=O)c3cccs3)C(=O)c3ccccc3C2=O)CC1 | 81 | n | n | n | n | n
CCN1CCN(c2nc(Nc3ccc(NC(C)=O)cc3)nc(Nc3ccc(NC(C)=O)cc3)n2)CC1 | x | n | n | x | 73 | n
CCn1c(=N)n(CC(=O)c2cccc([N+](=O)[O-])c2)c2ccccc21 | n | n | n | n | n | n
COc1ccc(C(=O)Nc2nnc(CC(=O)N/N=C/c3ccc(O)cc3O)s2)cc1 | n | n | n | n | 36 | n
Cc1ccc2nc(NC(=O)c3ccc(N4C(=O)CCC4=O)cc3)sc2c1 | 77.2 | n | n | n | n | n
CN(C)CCN(C(=O)c1ccc(S(=O)(=O)N(C)c2ccccc2)cc1)c1nc2cc3c(cc2s1)OCCO3 | n | n | n | n | 47 | n
O=C(NN=Cc1ccccc1C(=O)O)c1cccc(S(=O)(=O)Nc2cccc(C(F)(F)F)c2)c1 | n | n | n | n | n | n
N#CC(c1ccc(Cl)cc1)c1cccc(Cl)n1 (stereo not drawn) | n | n | n | n | n | n
COc1cc(NC(=O)COc2cccc3c2OC(C)(C)C3)cc(OC)c1OC | 88.0 | n | n | n | n | n
CCOC(=O)C1=C(C)N=C2SCCC(=O)N2[C@@H]1c1cccs1 | n | n | n | 292 | n | n
O=C(CCN1C(=O)/C(=C/c2ccc(F)cc2)SC1=S)NC1C=CS(=O)(=O)C1 (stereo not drawn) | n | n | n | n | n | n
COCCN1C(=O)N(c2cccc(OC)c2)C(=O)C1CC(=O)Nc1ccc(Cl)cc1 (stereo not drawn) | n | n | n | n | n | n
CCC(=O)N1CCN(c2ccc(Cl)cc2NC(=O)c2cccc([N+](=O)[O-])c2)CC1 | 71 | n | n | n | n | n
CC(C#N)Sc1ncnc2sc(-c3ccccc3)cc12 (stereo not drawn) | x | n | n | x | n | n
CCCC(=O)Nc1nc(-c2ccc3c(c2)CCN3S(C)(=O)=O)cs1 | n | n | n | n | n | n
NS(=O)(=O)c1cccc(NC(=O)c2cccc(N3C(=O)c4ccccc4C3=O)c2)c1 | n | n | n | n | n | n
Nc1ccc(S(=O)(=O)NN=Cc2ccccc2[N+](=O)[O-])cc1 | n | n | n | n | n | n
CCOc1ccccc1C(=O)NCC(=O)OCCCOC(=O)CNC(=O)c1ccccc1OCC | 84.5 | n | n | n | n | n
CCOC(=O)C1CCCN(C(=O)c2ccc3nc(-c4cccc(OC)c4)oc3c2)C1 (stereo not drawn) | n | n | n | n | n | n
